Laboratory results from ChEMBL document CHEMBL1138220, “Synthesis and characterization of a novel liver-targeted prodrug of cytosine-1-beta-D-arabinofuranoside monophosphate for the treatment of hepatocellular carcinoma” (J Med Chem, 2006).
≈ marks a conversion by molar mass, not a printed value.

Experiments:
[1] = Aqueous solubility in phosphate buffer at pH 7.4; type: physicochemical
Procedure, shortened: (§1)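 Each prodrug was dissolved at 10 mg/mL (pyridyl prodrugs at 200 mg/mL) in 100 mM citrate buffer pH 4.0 or 100 mM phosphate pH 7.4. Samples were sonicated 20 min, held ~10 min at room temperature, filtered through 0.45 µm, diluted 1:100 or 1:10000 in DMSO, then quantified by C18 HPLC (acetonitrile gradient, 40 °C, 270 nm).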

Liver [2] = test: Distribution of araCTP in Swiss Webster mouse liver at 100 mg/kg, ip measured as AUC (0-4h); type: ADME, organism-based; parameters: time < 5 hr, dose 100 mg/kg, route intraperitoneal; conditions: in vivo, 5 h
Procedure, shortened: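 Nonfasted male Swiss Webster mice were dosed i.p. at a molar equivalent of 100 mg/kg araC. Livers were taken at set times up to 4 h, snap-frozen, homogenized in 3 volumes of 10% PCA, centrifuged and neutralized with KOH/KHCO₃. AraCTP was measured and reported as AUC 0-4 h (nmol·h/g).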

[3] = Aqueous solubility in citrate buffer at pH 4; type: physicochemical; procedure, shortened: as §1
Bone marrow = test: Distribution of araCTP in Swiss Webster mouse bone marrow at 100 mg/kg, ip measured as AUC (0-4h); type: ADME, organism-based; parameters: time < 5 hr, dose 100 mg/kg, route intraperitoneal; conditions: in vivo, 5 h
Procedure, shortened: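 Male Swiss Webster mice were given i.p. prodrug at a molar equivalent of 100 mg/kg araC. Bone marrow cell pellets collected up to 4 h were extracted with 12 volumes of 3% PCA, centrifuged 10 min and neutralized to pH 7-8 with KOH/KHCO₃. AraCTP was expressed as AUC 0-4 h; the lower limit of quantitation was 3 nmol·h/g.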

[4] = Stability in phosphate buffer at pH 7.4 at 37 degC at 100 uM after 24 hrs; type: physicochemical; conditions: for remaining at 24 h, 100 µM: phosphate buffer, pH 7.4, read-out: Stability
Procedure, shortened: (§2)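 Prodrug at 100 µM in 10 mM phosphate buffer pH 7.4, held at 37 °C. Intact prodrug was quantified by C18 HPLC at 270 nm and expressed as % remaining at 24 h or 72 h.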

Liver [5] = test: Ratio of AUC for araCTP level in liver to bone marrow of Swiss Webster mouse; type: functional
Liver [6] = test: Ratio of AUC for araCTP level in liver to plasma of Swiss Webster mouse; type: functional
[7] = Stability in phosphate buffer at pH 7.4 at 37 degC at 100 uM after 72 hrs; type: physicochemical; conditions: for remaining at 72 h, 100 µM: phosphate buffer, pH 7.4, read-out: Stability; procedure, shortened: as §2
[8] = phosphate buffer, read-out: Solubility
[9] = citrate buffer, read-out: Solubility

Row | Compound | solubility [1, 8] [µg/mL] | AUC (Liver [2]) [nmol·h/g] | solubility [3, 9] [µg/mL] | AUC (Bone marrow) [nmol/g] | remaining at 24 h, 100 µM [4] [%] | Ratio AUC (Liver [5]) | Ratio AUC (Liver [6]) | remaining at 72 h, 100 µM [7] [%] | solubility ([1]; buffer) [µg/mL] | solubility ([3]; buffer) [µg/mL] | Stability ([4]; buffer, pH 7.4, 24 h, 100 µM, 24 h) [%] | Stability ([7]; buffer, pH 7.4, 72 h, 100 µM, 72 h) [%]
1 | Nc1ccn([C@@H]2O[C@H](COP3(=O)OCC[C@@H](c4ccncc4)O3)[C@@H](O)[C@@H]2O)c(=O)n1 (some centres not stated) | 7100 (≈ 16.1 mM) | 148.8 | 23900 (≈ 54.3 mM) | < 12 | > 99 | >12 | 19.6 | > 95 | – | – | – | –
2 | Nc1ccn([C@@H]2O[C@H](COP3(=O)OCC[C@H](c4ccc(Br)cc4)O3)[C@@H](O)[C@@H]2O)c(=O)n1 (some centres not stated) | – | – | – | – | 9 | – | – | 4 | – | – | – | –
3 | Nc1ccn([C@@H]2O[C@H](COP3(=O)OCC[C@H](c4ccc(Cl)cc4)O3)[C@@H](O)[C@@H]2O)c(=O)n1 (some centres not stated) | – | – | – | – | 5 | – | – | 4 | – | – | – | –
4 | Nc1ccn([C@@H]2O[C@H](COP3(=O)OCC[C@H](c4cccc(Cl)c4)O3)[C@@H](O)[C@@H]2O)c(=O)n1 (some centres not stated) | 1700 (≈ 3.59 mM) | – | 3700 (≈ 7.81 mM) | – | 63 | – | – | 21 | – | – | – | –
5 | Nc1ccn([C@@H]2O[C@H](COP3(=O)OCC[C@H](c4ccc(F)c(Cl)c4)O3)[C@@H](O)[C@@H]2O)c(=O)n1 (some centres not stated) | 3200 (≈ 6.51 mM) | – | 6700 (≈ 13.6 mM) | – | 74 | – | – | 52 | – | – | – | –
6 | Nc1ccn([C@@H]2O[C@H](COP3(=O)OCC[C@H](c4cc(Cl)cc(Cl)c4)O3)[C@@H](O)[C@@H]2O)c(=O)n1 (some centres not stated) | 500 (≈ 0.984 mM) | – | 1100 (≈ 2.16 mM) | – | 82 | – | – | 76 | – | – | – | –
7 | Nc1ccn([C@@H]2O[C@H](COP3(=O)OCC[C@H](c4cccnc4)O3)[C@@H](O)[C@@H]2O)c(=O)n1 (some centres not stated) | 176000 (≈ 400 mM) | – | 172000 (≈ 391 mM) | – | 99 | – | – | 83 | – | – | – | –
8 | COC(=O)c1cccc([C@H]2CCOP(=O)(OC[C@H]3O[C@@H](n4ccc(N)nc4=O)[C@@H](O)[C@@H]3O)O2)c1 (some centres not stated) | 7200 (≈ 14.5 mM) | – | 10300 (≈ 20.7 mM) | – | 60 | – | – | 23 | – | – | – | –
9 | COC(=O)c1ccc([C@H]2CCOP(=O)(OC[C@H]3O[C@@H](n4ccc(N)nc4=O)[C@@H](O)[C@@H]3O)O2)cc1 (some centres not stated) | 5700 (≈ 11.5 mM) | – | 7400 (≈ 14.9 mM) | – | 84 | – | – | 61 | – | – | – | –
10 | Nc1ccn([C@@H]2O[C@H](COP3(=O)OCC[C@H](c4ccncc4)O3)[C@@H](O)[C@@H]2O)c(=O)n1 (stereo in doubt; 10i) | – | – | – | – | – | – | – | – | > 200000 | > 200000 | 92 | 90
11 | Nc1ccn([C@@H]2O[C@H](COP3(=O)OCC[C@H](c4ccncc4)O3)[C@@H](O)[C@@H]2O)c(=O)n1 (stereo in doubt; 19R) | – | 68 | – | < 12 | > 99 | >7 | 19.4 | > 97 | 16700 (≈ 37.9 mM) | 37900 (≈ 86.1 mM) | – | –
12 | Nc1ccn([C@@H]2O[C@H](CO)[C@@H](O)[C@@H]2O)c(=O)n1 [CYTARABINE] | – | < 19.2 | – | 46 | – | <0.42 | <0.16 | – | – | – | – | –
